From ChEMBL document CHEMBL1155366, “Synthesis of novel ageladine A analogs showing more potent matrix metalloproteinase (MMP)-12 inhibitory activity than the natural product” (Bioorg Med Chem Lett, 2009)

biological target: Macrophage metalloelastase (Homo sapiens, UniProt P39900); test: Inhibition of human MMP12 catalytic domain
How it was run: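 Human MMP-12 catalytic domain (residues 84-255) in 50 mM Tris pH 7.5, 0.05% Brij-35, 10 mM CaCl₂, 1 mM DTNB. Preincubated with inhibitor in DMSO for 20 min at RT. The chromogenic thiopeptolide substrate (1 mM stock) was then added and the mix incubated 30–80 min at 37 °C. Reaction stopped with 0.2 M EDTA (pH 8.0); color read at 405 nm.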

Macrophage metalloelastase, sequence (P39900 whole entry, the tested form may be a part): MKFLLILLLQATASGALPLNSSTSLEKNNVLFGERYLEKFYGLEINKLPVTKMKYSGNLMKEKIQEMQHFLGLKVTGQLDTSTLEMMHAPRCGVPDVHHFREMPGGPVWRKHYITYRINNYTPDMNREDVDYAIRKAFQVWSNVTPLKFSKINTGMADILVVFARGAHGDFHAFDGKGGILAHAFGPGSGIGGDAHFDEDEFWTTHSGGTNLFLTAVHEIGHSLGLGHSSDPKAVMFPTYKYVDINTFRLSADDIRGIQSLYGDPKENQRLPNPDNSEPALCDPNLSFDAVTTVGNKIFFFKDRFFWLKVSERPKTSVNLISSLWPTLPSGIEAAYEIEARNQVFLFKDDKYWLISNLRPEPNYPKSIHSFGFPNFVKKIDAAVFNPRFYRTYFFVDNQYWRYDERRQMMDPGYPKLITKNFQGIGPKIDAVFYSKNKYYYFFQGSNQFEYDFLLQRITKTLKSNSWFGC

Row | SMILES | IC50
1 | Nc1nc2c(-c3cc(Br)c[nH]3)nccc2[nH]1 | > 100 µM
2 | Nc1nc2c(-c3ccc(Br)[nH]3)nccc2[nH]1 | > 100 µM
3 | Nc1nc2c(-c3cc(Br)c(-c4ccc(-c5ccccc5)cc4)[nH]3)nccc2[nH]1 | > 100 µM
4 | Nc1nc2c(-c3cc(Br)c(Cl)[nH]3)nccc2[nH]1 | 2.02 µM
5 | Nc1nc2c(-c3cc(Br)c(-c4cccc(-c5ccccc5)c4)[nH]3)nccc2[nH]1 | > 100 µM
6 | Nc1nc2c(-c3cc(Cl)c(Cl)[nH]3)nccc2[nH]1 | 5.02 µM
7 | Nc1nc2c(-c3cc(CCc4ccccc4)c(Br)[nH]3)nccc2[nH]1 | 10.2 µM
8 | Cc1cc(-c2nccc3[nH]c(N)nc23)[nH]c1Br | > 100 µM
9 | Nc1nc2c(-c3cc(-c4ccccc4)c(Br)[nH]3)nccc2[nH]1 | 18.7 µM
10 | Nc1nc2c(-c3[nH]c(Br)c(CCc4ccc(C(F)(F)F)cc4)c3Br)nccc2[nH]1 | > 100 µM
11 | Nc1nc2c(-c3[nH]c(Br)c(CCc4cccc(C(F)(F)F)c4)c3Br)nccc2[nH]1 | > 100 µM
12 | Nc1nc2c(-c3cc(Br)c(-c4ccccc4)[nH]3)nccc2[nH]1 | > 100 µM
13 | Nc1nc2c(-c3[nH]c(Br)c(Cc4ccccc4)c3Br)nccc2[nH]1 | > 100 µM
14 | Nc1nc2c(-c3[nH]c(Br)c(CCc4ccccc4)c3Br)nccc2[nH]1 | 2.99 µM
15 | Nc1nc2c(-c3[nH]c(Br)c(CCc4ccccc4C(F)(F)F)c3Br)nccc2[nH]1 | > 100 µM
16 | Cc1c(Br)[nH]c(-c2nccc3[nH]c(N)nc23)c1Br | 5.02 µM
17 | Cc1[nH]c(-c2nccc3[nH]c(N)nc23)cc1Br | > 100 µM
18 | Nc1nc2c(-c3[nH]c(Br)c(Br)c3Br)nccc2[nH]1 | 1.24 µM
19 | Cc1[nH]c(-c2nccc3[nH]c(N)nc23)c(Br)c1Br | > 100 µM
20 | Nc1nc2c(-c3cc(Cc4ccccc4)c(Br)[nH]3)nccc2[nH]1 | > 100 µM
21 | Nc1nc2c(-c3[nH]c(Br)c(Br)c3CCc3ccccc3)nccc2[nH]1 | > 100 µM
22 | Nc1nc2c(-c3cc(CCCc4ccccc4)c(Br)[nH]3)nccc2[nH]1 | > 100 µM
23 | Nc1nc2c(-c3[nH]c(Br)c(CCCc4ccccc4)c3Br)nccc2[nH]1 | > 100 µM
